Columns and labels:
MIA PaCa-2 [1] = assay: Effect on CTBP1 gene expression in human MIAPaCa2 cells at 400 nM after 24 hrs by RNA sequence analysis relative to control; assay type: functional
Summary of the method: (§1)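 PANC-1 (0.35 x 10^6) or MIA PaCa-2 (1.5 x 10^6) cells seeded overnight in 60 mm plates, then exposed to 400 nM compound for 6 or 24 h; untreated cells as controls. Cells were mycoplasma-free and STR-certified. Differential expression by RNA-seq, called at FDR < 0.1.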

MIA PaCa-2 [2] = assay: Effect on PLXNA1 gene expression in human MIAPaCa2 cells at 400 nM after 24 hrs by RNA sequence analysis relative to control; assay type: functional
MIA PaCa-2 [3] = assay: Effect on PRDM16 gene expression in human MIAPaCa2 cells at 400 nM after 24 hrs by RNA sequence analysis relative to control; assay type: functional
PANC-1 [4] = assay: Effect on SMO gene expression in human PANC1 cells at 400 nM after 6 hrs by RNA sequence analysis relative to control; assay type: functional
Summary of the method: (§2)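 RNA-seq: cells seeded overnight in 60 mm plates (PANC-1 0.35 x 10^6, MIA PaCa-2 1.5 x 10^6 cells/well), then exposed to 400 nM compound for 6 or 24 h against untreated controls. Cell lines mycoplasma-free by RNA-capture ELISA and STR-profiled. Differentially expressed genes called at FDR < 0.1.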

MIA PaCa-2 [5] = assay: Effect on TP73 gene expression in human MIAPaCa2 cells at 400 nM after 24 hrs by RNA sequence analysis relative to control; assay type: functional; summary of the method: as §2
PANC-1 [6] = assay: Effect on GLI2 gene expression in human PANC1 cells at 400 nM after 6 hrs by RNA sequence analysis relative to control; assay type: functional; summary of the method: as §1
PANC-1 [7] = assay: Effect on GLI1 gene expression in human PANC1 cells at 400 nM after 6 hrs by RNA sequence analysis relative to control; assay type: functional; summary of the method: as §1
PANC-1 [8] = assay: Effect on PFKL gene expression in human PANC1 cells at 400 nM after 24 hrs by RNA sequence analysis relative to control; assay type: functional
PANC-1 [9] = assay: Effect on TEAD3 gene expression in human PANC1 cells at 400 nM after 24 hrs by RNA sequence analysis relative to control; assay type: functional; summary of the method: as §2
MIA PaCa-2 [10] = assay: Effect on PIK3R2 gene expression in human MIAPaCa2 cells at 400 nM after 6 hrs by RNA sequence analysis relative to control; assay type: functional
PANC-1 [11] = assay: Effect on ROBO3 gene expression in human PANC1 cells at 400 nM after 6 hrs by RNA sequence analysis relative to control; assay type: functional; summary of the method: as §2
MIA PaCa-2 [12] = assay: Effect on MAPK11 gene expression in human MIAPaCa2 cells at 400 nM after 24 hrs by RNA sequence analysis relative to control; assay type: functional
MIA PaCa-2 [13] = assay: Effect on FASN gene expression in human MIAPaCa2 cells at 400 nM after 6 hrs by RNA sequence analysis relative to control; assay type: functional; summary of the method: as §1
MIA PaCa-2 [14] = assay: Effect on FASN gene expression in human MIAPaCa2 cells at 400 nM after 24 hrs by RNA sequence analysis relative to control; assay type: functional; summary of the method: as §1
[15] = Binding affinity to 5'-FAM/3'-TAMRA labeled KRAS32 promoter G-quadruplex DNA (unknown origin) assessed as change in melting temperature at 1 uM by FRET assay
Summary of the method: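 FRET melting of FAM/TAMRA dual-labelled promoter G4 oligonucleotides, 400 nM, annealed at 95 °C for 10 min in 60 mM potassium cacodylate (pH 7.4) then cooled to RT. Ligand at 1 μM in solution with 50 mM K+. Fluorescence (ex 450–495, em 515–545 nm) read every 0.5 °C over 30–100 °C with a 30 sec hold per step. ΔTm from curve fitting; triplicate measurements.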

PANC-1 [16] = assay: Effect on PCK2 gene expression in human PANC1 cells at 400 nM after 6 hrs by RNA sequence analysis relative to control; assay type: functional
MIA PaCa-2 [17] = assay: Effect on ROBO3 gene expression in human MIAPaCa2 cells at 400 nM after 24 hrs by RNA sequence analysis relative to control; assay type: functional; summary of the method: as §2
PANC-1 [18] = assay: Effect on IQSEC1 gene expression in human PANC1 cells at 400 nM after 24 hrs by RNA sequence analysis relative to control; assay type: functional; summary of the method: as §1
MIA PaCa-2 [19] = assay: Effect on AKT1 gene expression in human MIAPaCa2 cells at 400 nM after 6 hrs by RNA sequence analysis relative to control; assay type: functional; summary of the method: as §1
MIA PaCa-2 [20] = assay: Effect on IQSEC1 gene expression in human MIAPaCa2 cells at 400 nM after 24 hrs by RNA sequence analysis relative to control; assay type: functional; summary of the method: as §1
MIA PaCa-2 [21] = assay: Effect on RPTOR gene expression in human MIAPaCa2 cells at 400 nM after 6 hrs by RNA sequence analysis relative to control; assay type: functional; summary of the method: as §2
Mus musculus = assay: Toxicity in CD-1 nude mouse xenografted with human MIAPaCa2 cells assessed as change in body weight at 15 mg/kg, iv administered twice weekly for 4 weeks measured for 40 days; assay type: organism-based; details: in vivo, 960 h
PANC-1 [22] = assay: Effect on MAPK12 gene expression in human PANC1 cells at 400 nM after 24 hrs by RNA sequence analysis relative to control; assay type: functional
PANC-1 [23] = assay: Effect on PLXNA1 gene expression in human PANC1 cells at 400 nM after 24 hrs by RNA sequence analysis relative to control; assay type: functional
[24] = Drug uptake in tumor at flank region of CD-1 nude mouse xenografted with human MIAPaCa2 cells at 15 mg/kg, iv measured after 4 hrs; assay type: ADME, organism-based, Neoplasm; details: in vivo
MIA PaCa-2 [25] = assay: Effect on PCK2 gene expression in human MIAPaCa2 cells at 400 nM after 6 hrs by RNA sequence analysis relative to control; assay type: functional
PANC-1 [26] = assay: Effect on SHC2 gene expression in human PANC1 cells at 400 nM after 24 hrs by RNA sequence analysis relative to control; assay type: functional; summary of the method: as §2
WI-38 = assay: Growth inhibition of human WI38 cells after 96 hrs by SRB assay; assay type: cell-based; details: WI-38, 96 h
MIA PaCa-2 [27] = assay: Effect on AKT1S1 gene expression in human MIAPaCa2 cells at 400 nM after 6 hrs by RNA sequence analysis relative to control; assay type: functional; summary of the method: as §1
PANC-1 [28] = assay: Effect on TEAD2 gene expression in human PANC1 cells at 400 nM after 6 hrs by RNA sequence analysis relative to control; assay type: functional; summary of the method: as §2
PANC-1 [29] = assay: Effect on PIK3R2 gene expression in human PANC1 cells at 400 nM after 24 hrs by RNA sequence analysis relative to control; assay type: functional
PANC-1 [30] = assay: Effect on ULK1 gene expression in human PANC1 cells at 400 nM after 6 hrs by RNA sequence analysis relative to control; assay type: functional; summary of the method: as §2
MIA PaCa-2 [31] = assay: Effect on CBFA2T3 gene expression in human MIAPaCa2 cells at 400 nM after 6 hrs by RNA sequence analysis relative to control; assay type: functional; summary of the method: as §1
PANC-1 [32] = assay: Effect on PARD6A gene expression in human PANC1 cells at 400 nM after 6 hrs by RNA sequence analysis relative to control; assay type: functional

Structure (SMILES): O=C1c2ccc3c4c(c(NCCN5CCCC5)cc(c24)C(=O)N1CCCN1CCOCC1)C(=O)N(CCCN1CCOCC1)C3=O
- log2FC (MIA PaCa-2 [1]): -1.17
- log2FC (MIA PaCa-2 [2]): -1.56
- log2FC (MIA PaCa-2 [3]): -3.39
- log2FC (PANC-1 [4]): -0.92
- log2FC (MIA PaCa-2 [5]): -1.19
- log2FC (PANC-1 [6]): -0.67
- log2FC (PANC-1 [7]): 0.03
- log2FC (PANC-1 [8]): -0.98
- log2FC (PANC-1 [9]): 0.07
- log2FC (MIA PaCa-2 [10]): -0.55
- log2FC (PANC-1 [11]): -0.75
- log2FC (MIA PaCa-2 [12]): -2.56
- log2FC (MIA PaCa-2 [13]): -0.06
- log2FC (MIA PaCa-2 [14]): -0.54
- ΔTm [15]: 9.6 °C
- log2FC (PANC-1 [16]): -0.01
- log2FC (MIA PaCa-2 [17]): -0.53
- log2FC (PANC-1 [18]): -0.5
- log2FC (MIA PaCa-2 [19]): -0.2
- log2FC (MIA PaCa-2 [20]): -0.53
- log2FC (MIA PaCa-2 [21]): -1.41
- Activity (Mus musculus): Non-Toxic
- log2FC (PANC-1 [22]): -1.44
- log2FC (PANC-1 [23]): -1.5
- Drug uptake [24]: Active
- log2FC (MIA PaCa-2 [25]): 0.26
- log2FC (PANC-1 [26]): -1.47
- IC50 (WI-38): 1190 nM
- log2FC (MIA PaCa-2 [27]): -0.54
- log2FC (PANC-1 [28]): -0.22
- log2FC (PANC-1 [29]): -0.88
- log2FC (PANC-1 [30]): 0.19
- log2FC (MIA PaCa-2 [31]): -2.74
- log2FC (PANC-1 [32]): -0.63
